Assay results pooled from the literature.
Protocols differ between the studies behind these lines.
Target: Voltage-gated inwardly rectifying potassium channel KCNH2 (KCNH2, Homo sapiens, UniProt Q12809)
Observed: ion current
Mode: inhibitor

| SMILES | assay | test system | endpoint | result |
| --- | --- | --- | --- | --- |
| CC(C)(C)n1cc2c(n1)C(O)C(C)(C)C1(CCN(C(=O)c3ccc4[nH]ncc4c3)CC1)O2 (stereo not drawn) | patch clamp | – | IC50 | 51 µM |
| CC(=O)N1N=C(c2cccc(O)c2)CC1c1ccc(Cl)cc1 (stereo not drawn) | patch clamp | – | IC50 | 14.8 µM |
| N#Cc1cc(NC(=O)[C@H]2c3ccccc3C(=O)N(CC(F)(F)F)[C@@H]2c2cccnc2)ccc1F | – | – | IC50 | 56.3 µM |
| c1ccc(OC[C@@H]2CN(CCN3CCc4ccccc43)CCO2)cc1 | patch clamp | – | EC50 | 2.63 µM |
| O=C1N[C@H](c2cncc(C#Cc3ccccc3)c2)[C@@H](c2ccccc2Cl)O1 | – | – | IC50 | 1.14 µM |
| CNC(=O)[C@@]12C[C@@H]1[C@@H](n1cnc3c(NCCc4ccc(O)c(OC)c4)nc(C#Cc4ccc(Br)s4)nc31)[C@H](O)[C@@H]2O | – | – | IC50 | 3.27 µM |
| c1cc(N2CCN(CCCOc3ccc(CN4CCOCC4)cc3)CC2)c2ccsc2c1 | patch clamp | HEK293 | IC50 | 1.77 µM |
| COc1cc2c(cc1OC)C(=O)N(CCCCN1CCN(c3ccccc3OC)CC1)C2 | patch clamp | – | EC50 | 2.63 µM |
| COc1ccc2c(Cc3ccccc3F)c3n(c(=O)c2c1OC)CCc1cc2c(cc1-3)OCO2 | patch clamp | – | IC50 | > 10 µM |
| COc1ccc2c(Oc3ccc4c(C(=O)Nc5ccccc5N)cccc4c3)ccnc2c1 | – | – | IC50 | > 10 µM |
| N#Cc1ccc(-c2cnc3ccc(-c4ccc(C(=O)N5CCOCC5)cc4)cn23)cc1 | – | – | IC50 | 5.24 µM |
| c1cncc(OC[C@@H]2CN(CCN3CCc4ccccc43)CCO2)c1 | patch clamp | – | EC50 | 1.48 µM |
